ChEMBL document CHEMBL4043297, “Synthesis and Structure-Activity Relationships of the Novel Antimalarials 5-Pyridinyl-4(1 H)-Pyridones” (J Med Chem, 2018)
Blank lines part the entries; values can stand above or below the compound they belong to.

Assays:
Plasmodium falciparum = assay: Antimalarial activity against Plasmodium falciparum 3D7A infected in human RBC after 48 hrs by [3H]-hypoxanthine incorporation assay; format: functional
[1] = Tmax in CD1 mouse at 4.42 mg/kg administered via oral gavage by LC-MS/MS method; format: ADME, organism-based; settings: in vivo
Method in brief: (§1)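 Specific pathogen-free female CD1 (Hsd:ICR) mice, 8–10 weeks old, housed in the institutional animal facility. Each compound was given intravenously at a low dose and orally at a higher dose. Vd, clearance, t1/2, Cmax, Tmax, AUC0-t, AUC∞ and %F were derived from plasma exposure after each route.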

[2] = Cmax in CD1 mouse at 4.42 mg/kg administered via oral gavage by LC-MS/MS method; format: ADME, organism-based; design: dose 4.42 mg/kg, route oral; settings: in vivo
Method in brief: (§2)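 Specific pathogen-free female CD1 (Hsd:ICR) mice, 8 to 10 weeks old. Each compound was given as an intravenous dose and an oral dose at the levels listed. Parameters reported: Vd, clearance, t1/2, Cmax, Tmax, AUC0-t, AUC∞ and %F.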

Plasmodium yoelii = assay: Schizontocidal activity against Plasmodium yoelii infected in CD1 mouse administered via oral gavage as qd for 4 days starting 1 hr post infection by YOYO-1 dye-based flow cytometric method; format: functional
Method in brief: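 Blood schizontocidal activity was tested in a modified 4-day suppressive test in mice infected with P. yoelii. Four oral doses were given by gavage over four days.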

[3] = AUC (0 to t) in CD1 mouse at 4.42 mg/kg administered via oral gavage by LC-MS/MS method; format: ADME, organism-based; settings: in vivo; method in brief: as §2
serum albumin = serum albumin (Homo sapiens, UniProt P02768); assay: Binding affinity to human serum albumin by HPLC method; format: ADME; settings: read-out: PB (converted)
Chain of serum albumin (P02768 whole entry): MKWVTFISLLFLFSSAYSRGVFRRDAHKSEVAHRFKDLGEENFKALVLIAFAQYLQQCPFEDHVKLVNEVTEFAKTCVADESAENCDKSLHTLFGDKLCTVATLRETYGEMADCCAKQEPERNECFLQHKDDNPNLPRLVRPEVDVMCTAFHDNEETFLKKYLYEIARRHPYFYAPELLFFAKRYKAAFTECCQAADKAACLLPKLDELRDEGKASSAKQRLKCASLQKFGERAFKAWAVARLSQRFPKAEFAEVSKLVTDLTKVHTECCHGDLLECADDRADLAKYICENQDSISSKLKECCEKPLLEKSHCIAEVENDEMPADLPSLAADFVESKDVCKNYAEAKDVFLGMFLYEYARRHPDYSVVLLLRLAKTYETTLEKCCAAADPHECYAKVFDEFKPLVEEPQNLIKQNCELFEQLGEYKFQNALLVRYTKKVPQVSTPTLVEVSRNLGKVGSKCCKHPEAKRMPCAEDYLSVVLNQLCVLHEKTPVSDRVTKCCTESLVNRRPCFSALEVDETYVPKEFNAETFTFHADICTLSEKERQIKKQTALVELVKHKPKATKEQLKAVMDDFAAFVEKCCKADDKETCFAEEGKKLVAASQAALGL

[4] = AUC (infinity) in CD1 mouse at 4.42 mg/kg administered via oral gavage by LC-MS/MS method; format: ADME, organism-based; design: dose 4.42 mg/kg, time infinity, route oral; settings: in vivo; method in brief: as §2
[5] = Oral bioavailability in CD1 mouse at 4.42 mg/kg administered via gavage by LC-MS/MS method; format: ADME, organism-based; settings: in vivo; method in brief: as §1
[6] = Volume of distribution in CD1 mouse at 0.211 mg/kg, iv as bolus dose by LC-MS/MS method; format: ADME, organism-based; settings: in vivo; method in brief: as §1
[7] = Cmax in CD1 mouse at 8.366 mg/kg administered via oral gavage by LC-MS/MS method; format: ADME, organism-based; design: dose 8.366 mg/kg, route oral; settings: in vivo; method in brief: as §2
[8] = AUC (0 to t) in CD1 mouse at 8.366 mg/kg administered via oral gavage by LC-MS/MS method; format: ADME, organism-based; settings: in vivo; method in brief: as §2
[9] = Oral bioavailability in CD1 mouse at 8.366 mg/kg administered via gavage by LC-MS/MS method; format: ADME, organism-based; settings: in vivo; method in brief: as §1
[10] = Tmax in CD1 mouse at 8.366 mg/kg administered via oral gavage by LC-MS/MS method; format: ADME, organism-based; settings: in vivo; method in brief: as §1
[11] = AUC (infinity) in CD1 mouse at 8.366 mg/kg administered via oral gavage by LC-MS/MS method; format: ADME, organism-based; design: dose 8.366 mg/kg, route oral, time infinity; settings: in vivo; method in brief: as §2
[12] = Half life in CD1 mouse at 0.211 mg/kg, iv as bolus dose by LC-MS/MS method; format: ADME, organism-based; settings: in vivo; method in brief: as §2
[13] = Clearance in CD1 mouse at 0.211 mg/kg, iv as bolus dose by LC-MS/MS method; format: ADME, organism-based; settings: in vivo; method in brief: as §2
[14] = AUC (0 to t) in CD1 mouse at 8.3 mg/kg administered via oral gavage by LC-MS/MS method; format: ADME, organism-based; settings: in vivo; method in brief: as §2
[15] = Cmax in CD1 mouse at 8.3 mg/kg administered via oral gavage by LC-MS/MS method; format: ADME, organism-based; design: dose 8.3 mg/kg, route oral; settings: in vivo; method in brief: as §2
[16] = Tmax in CD1 mouse at 8.3 mg/kg administered via oral gavage by LC-MS/MS method; format: ADME, organism-based; settings: in vivo; method in brief: as §1
[17] = Half life in CD1 mouse at […], iv as bolus dose by LC-MS/MS method; format: ADME, organism-based; settings: in vivo
[18] = Clearance in CD1 mouse at […], iv as bolus dose by LC-MS/MS method; format: ADME, organism-based; settings: in vivo
[19] = AUC (infinity) in CD1 mouse at 8.3 mg/kg administered via oral gavage by LC-MS/MS method; format: ADME, organism-based; design: dose 8.3 mg/kg, route oral, time infinity; settings: in vivo; method in brief: as §2
[20] = Volume of distribution in CD1 mouse at […], iv as bolus dose by LC-MS/MS method; format: ADME, organism-based; settings: in vivo
[21] = Oral bioavailability in CD1 mouse at 8.3 mg/kg administered via gavage by LC-MS/MS method; format: ADME, organism-based; settings: in vivo; method in brief: as §1

Structure (SMILES): Cc1[nH]c(C)c(-c2ccc(-c3ccc(F)cc3)nc2)c(=O)c1Br
IC50 (Plasmodium falciparum): 129 nM

Structure (SMILES): Cc1[nH]c(C)c(-c2ccc(Oc3ccc(OC(F)(F)F)cc3)nc2)c(=O)c1Cl
IC50 (Plasmodium falciparum): 33 nM

Structure (SMILES): Cc1[nH]c(C)c(-c2ccc(-c3ccccc3F)nc2)c(=O)c1Br
IC50 (Plasmodium falciparum): 64 nM

Structure (SMILES): Cc1[nH]c(C)c(-c2ccc(OCc3cc(F)cc(F)c3)nc2)c(=O)c1Cl
IC50 (Plasmodium falciparum): 80 nM

Structure (SMILES): Cc1[nH]c(C)c(-c2ccc(OCc3ccc(OC(F)(F)F)cc3)nc2)c(=O)c1Br
fraction unbound (serum albumin): 0.03
IC50 (Plasmodium falciparum): 19 nM

Structure (SMILES): Cc1[nH]c(C)c(-c2ccc(OCc3ccccc3C(F)(F)F)nc2)c(=O)c1Br
IC50 (Plasmodium falciparum): 11 nM

Structure (SMILES): Cc1[nH]c(C)c(-c2ccc(C#Cc3ccc(F)cc3F)nc2)c(=O)c1Cl
IC50 (Plasmodium falciparum): 472 nM

Structure (SMILES): Cc1[nH]c(C)c(-c2ccc(-c3ccc(S(C)(=O)=O)cc3)nc2)c(=O)c1Br
IC50 (Plasmodium falciparum): 288 nM

Structure (SMILES): Cc1[nH]c(C)c(-c2ccc(OCc3ccc(OC(F)(F)F)cc3)nc2)c(=O)c1Cl
AUC(0-t) [14]: 5600 ng·h/mL
Cmax [15]: 300 ng/mL
Tmax [16]: 6 h
half-life [17]: 5.32 h
clearance [18]: 2.74 mL/min/kg
ED50 (Plasmodium yoelii): 16.3 mg/kg
AUC(0-inf) [19]: 5600 ng·h/mL
fraction unbound (serum albumin): 0.03
Vd [20]: 1.26 L/kg
IC50 (Plasmodium falciparum): 14 nM
bioavailability [21]: 11%

Structure (SMILES): Cc1[nH]c(CO)c(Cl)c(=O)c1-c1ccc(Oc2ccc(OC(F)(F)F)cc2)cc1
IC50 (Plasmodium falciparum): 133 nM

Continued, in another order:

IC50 (Plasmodium falciparum): 7 nM
Structure (SMILES): Cc1[nH]c(C)c(-c2ccc(-c3cccc(C(F)(F)F)c3)nc2)c(=O)c1Br

Tmax [1]: 10 h
Cmax [2]: 3310 ng/mL
AUC(0-t) [3]: 101000 ng·h/mL
fraction unbound (serum albumin): 0.05
AUC(0-inf) [4]: 106000 ng·h/mL
IC50 (Plasmodium falciparum): 16 nM
bioavailability [5]: 100%
Structure (SMILES): Cc1[nH]c(C)c(-c2ccc(-c3ccc(C(F)(F)F)cc3)nc2)c(=O)c1Cl
ED50 (Plasmodium yoelii): 0.25 mg/kg

IC50 (Plasmodium falciparum): 97 nM
Structure (SMILES): Cc1[nH]c(C)c(-c2ccc(C#Cc3ccc(C(F)(F)F)cc3)nc2)c(=O)c1Cl

IC50 (Plasmodium falciparum): 2 nM
Structure (SMILES): Cc1[nH]c(C)c(-c2ccc(OCc3ccc(C(F)(F)F)cc3)nc2)c(=O)c1Br

IC50 (Plasmodium falciparum): 116 nM
Structure (SMILES): Cc1[nH]c(C)c(-c2ccc(-c3cccc(Cl)c3)nc2)c(=O)c1Cl

IC50 (Plasmodium falciparum): 5 nM
Structure (SMILES): Cc1[nH]c(C)c(-c2ccc(OCc3ccc(C(F)(F)F)cc3)nc2)c(=O)c1Cl

IC50 (Plasmodium falciparum): 44 nM
Structure (SMILES): Cc1[nH]c(C)c(-c2ccc(-c3ccccc3Cl)nc2)c(=O)c1Br

IC50 (Plasmodium falciparum): 35 nM
Structure (SMILES): Cc1[nH]c(C)c(-c2ccc(-c3ccccc3OC(F)(F)F)nc2)c(=O)c1Cl

Vd [6]: 1.24 L/kg
Cmax [7]: 1690 ng/mL
AUC(0-t) [8]: 37400 ng·h/mL
bioavailability [9]: 30%
Tmax [10]: 10 h
fraction unbound (serum albumin): 0.05
AUC(0-inf) [11]: 37500 ng·h/mL
half-life [12]: 12.8 h
IC50 (Plasmodium falciparum): 2 nM
clearance [13]: 1.11 mL/min/kg
Structure (SMILES): Cc1[nH]c(C)c(-c2ccc(-c3ccc(C(F)(F)F)cc3Cl)nc2)c(=O)c1Cl
ED50 (Plasmodium yoelii): 0.33 mg/kg

IC50 (Plasmodium falciparum): 5 nM
Structure (SMILES): Cc1[nH]c(C)c(-c2ccc(CCc3ccc(C(F)(F)F)cc3)nc2)c(=O)c1Cl

IC50 (Plasmodium falciparum): 6 nM
Structure (SMILES): Cc1[nH]c(C)c(-c2ccc(-c3ccc(C(F)(F)F)cc3C(F)(F)F)nc2)c(=O)c1Br
